Laboratory results: ChEMBL document CHEMBL4033790, “Design and Synthesis of Novel Deuterated Ligands Functionally Selective for the γ-Aminobutyric Acid Type A Receptor (GABAAR) α6 Subtype with Improved Metabolic Stability and Enhanced Bioavailability” (J Med Chem, 2018)
Converted amounts (≈) assume the structure as drawn.

Test: Aqueous solubility of the compound in DI water at pH 7 after 2 hrs by LC-MS analysis
Type: physicochemical
Details: buffer, pH 7, 2 h
How it was run: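 10 mg compound dissolved in 2 mL DMAC; 10 μL of this added to 2 mL DI water (pH 7, sonicated) or 2 mL 0.01 M aq HCl (pH 2), held 2 h at 37 °C. Filtered through 0.45 micron filter, then quantified by LC-MS in SIM mode against calibration curves of standards in DMAC (n = 5); n=3.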

Work on `COc1ccc(-n2nc3c4ccc(OC)cc4[nH]cc-3c2=O)cc1` yielded a solubility of 24.3 µM (≈ 7.81 µg/mL).
